Source: PubChem
T cell HTS: modulates CD8 T cell binding to vesicles; 2C CD8+ T cell-vesicle binding, flow cytometry; stronger effect = lower value; 330,000 tested, 0.068% active; AID 2052; response (vesicle binding), % at 7 µM;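 active = response, share of CD8 T cells binding vesicles, and their 90th percentile fluorescence all below set limits, cut at about 80% in these data, passing the limit was not always enough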;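 note: values below 100% mean blocked vesicle binding to the CD8+ T cells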
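Also added: QL9-peptide-loaded Drosophila micro-vesicles bearing Ld, ICAM-1 and B7-1; Test system: purified 2C TCR transgenic mouse naive CD8+ T cells; Measured by: cytometric PE anti-B7-1 and Alexa647 anti-CD8 signals after 1% paraformaldehyde fixation; Timing: binding step 1.5 h, 37 °C, antibody labelling 20 min, ice.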
DSG3 Ab inh: blocks pemphigus antibody binding to human desmoglein-3; P32926; DSG3-coupled beads, scFv-anti-DSG3-GFP binding, flow cytometry; stronger effect = lower value; binding (percent of control), % at 10 µM; 310,000 tested, 0.48% active; AID 588358;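 active = binding more than 3 SD below its plate's average and above zero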;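 note: hits lower antibody fragment binding to DSG3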
Mcl1-Noxa inh: disrupts binding of human Mcl-1 to Noxa peptide; Q07820; TR-FRET Mcl-1/Noxa peptide binding, 2 h; inhibition, % at 21.7 µM; AID 1022; 220,000 tested, 1.5% active;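 active = compounds that cut the protein-peptide binding signal by more than 50% relative to plate controls in a single-dose test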;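 note: His-tagged Mcl-1 with rhodamine Noxa BH3 peptide and terbium anti-His antibody; 0% = Mcl-1 plus Noxa peptide wells and 100% = peptide-only wells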
Target sequence (Q07820 whole entry, looked up): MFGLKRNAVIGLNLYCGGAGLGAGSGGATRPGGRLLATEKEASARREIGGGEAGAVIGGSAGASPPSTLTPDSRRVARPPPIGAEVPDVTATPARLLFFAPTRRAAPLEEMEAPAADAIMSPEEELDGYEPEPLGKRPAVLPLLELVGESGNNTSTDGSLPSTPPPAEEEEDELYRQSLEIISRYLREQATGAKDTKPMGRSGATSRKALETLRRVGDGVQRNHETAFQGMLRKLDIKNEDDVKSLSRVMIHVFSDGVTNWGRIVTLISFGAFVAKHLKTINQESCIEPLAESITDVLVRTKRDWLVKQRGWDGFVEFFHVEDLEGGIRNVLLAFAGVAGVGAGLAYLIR
Bim-Mcl-1: human Bim-Mcl-1 interaction inhibition; inhibition, % at 10 µM; 190,000 tested, 0.1% active; AID 1009; Bead-based flow cytometry, Bim peptide-Mcl-1 binding; Q07820; in the data active = inhibition above about 40%;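 note: 0% = no compound tracer wells and 100% = peptide blocker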
MCL1-BIM inh: inhibitors of human MCL1 binding to BIM-BH3 peptide | Q07820 | GST-MCL1 / FITC-Bim-BH3 fluorescence polarization | inhibition, % at 10.9 µM | 320,000 tested, 0.68% active | AID 2057;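 active = inhibition above the mean inhibition of all tested compounds plus 3 SD, set per campaign, cut at about 40% in these data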;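 note: 0% = DMSO wells and 100% = unlabeled Bim-BH3 peptide control; higher means more loss of mP so more displacement of Bim peptide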
Mcl1 Bid PPI: disrupts binding of human Mcl-1 to Bid peptide. 220,000 tested, 0.97% active. TR-FRET Mcl-1/Bid-Dy647 peptide binding, 1536-well. AID 1021. inhibition, % at 21.7 µM. Q07820;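 active = compounds that cut the binding signal by more than half at the single screening dose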;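 note: His-tagged Mcl-1 with europium anti-His antibody binding Bid BH3 peptide; 0% = Mcl-1 plus peptide wells and 100% = peptide-only wells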
Numbers without * were called inactive; i = inactive; / = not tested or not shown; ! = repeats disagree. Shown are actives, neighbours in structure and some others; about 2.3% of the full set was active somewhere.

SMILES	T cell HTS	DSG3 Ab inh	Mcl1-Noxa inh	Bim-Mcl-1	MCL1-BIM inh	Mcl1 Bid PPI
CCOC(=O)C1=C(C)N(c2ccc(C)cc2)C(=O)/C1=C\c1cccs1	576	98	52*	0	0	-45
O=C(O)c1ccccc1N/N=C/C1=C(N2CCOCC2)C(=C\c2ccccc2)/CC1	488	92	63*	/	12	-42
CC1CN(CCCCOc2ccc(Cl)c3ccccc23)CC(C)O1 (stereo not given)	768	108	/	/	-2	/
NC(=O)N=Nc1c(O)[nH]c2ccc([N+](=O)[O-])cc12	313	102	11	/	3	-9
COc1cc(C)ccc1OCCCCN1CC(C)OC(C)C1 (stereo not given)	266	105	29	-2	5	52*
CC1(c2ccccc2)CC(C)(C)N2C(=O)/C(=C3\SC(=S)NC3=O)c3cccc1c32 (stereo not given)	267	99	111*	-9	25	93*
C#CCOCC1CN(c2ccccc2)C(=O)O1 (stereo not given)	/	99	/	/	/	/
Cc1cc(S(=O)(=O)Nc2noc3ccccc23)ccc1F	203	106	/	/	2	/
CCCCc1cc(=O)oc2cc(C)c(CN3CCCC3)c(O)c12	131	89*	47	-4	26	-24
O=C(Nc1ccccc1)c1sc(N2CCOCC2)nc1-c1ccccc1	182	/	-6	-4	7	2
Cn1c(C(C#N)C2=C(Cl)C(=O)N(c3ccccc3)C2=O)nc2ccccc21 (stereo not given)	379	/	/	-4	42*	-10
Cc1ccc(-c2cc(C(=O)N3CCN(c4ncccn4)CC3)c3cc(Br)ccc3n2)o1	454	103	79*	4	18	21
Cc1ccc(OCC(=O)Nc2ccc(N3CCN(C(=O)c4ccco4)CC3)cc2)cc1C	353	127	21	-2	2	-3
COCCNc1nc(-c2cc(C)n(CCc3ccc(OC)cc3)c2C)cs1	320	89*	57*	1	22	-2
CCOc1ccc(/C=C2/SC(=O)NC2=S)cc1	644	126	29	-4	50*	-15
O=C1NN(c2ccc(F)c(Cl)c2)C(=O)/C1=C\c1cccc(OC(=O)c2cccs2)c1	218	104	94*	-1	13	45
Cc1cccc(NC2=Nc3ccccc3N3C2=Nc2c(c(C)nn2-c2ccccc2)C3c2ccc(O)c(O)c2)c1 (stereo not given)	427	106	63*	4	42*	-29
COc1ccc(CNC(=O)C2CCN(S(=O)(=O)c3ccc4c(c3)CC(C)N4C(C)=O)CC2)cc1 (stereo not given)	283	98	/	/	-7	/
O=[N+]([O-])c1ccc(N=Nc2ccc(O)c3ccccc23)cc1	/	135	/	/	/	/
Cc1ccc(-c2csc3nnc(SCC(=O)N4CCN(Cc5ccccc5)CC4)n23)cc1	/	101	12	-4	2	-36
O=C1c2ccccc2C(=O)N1/N=C/c1ccc(O)c(O)c1O	/	96	100*	/	/	-93
Cc1ccc(-c2cn3cccnc3n2)cc1NC(=O)c1ccc(Br)o1	152	81*	11	1	7	9
C1=C(c2ccc(-c3ccccc3)cc2)Nc2ncnn2C1c1ccco1 (stereo not given)	/	111	20	-1	/	-56
COC(C/C=C/C(=O)[C@H](C)OCc1ccccc1)OC	/	108	/	/	2	/
COc1cccc2c(=O)c3ccccc3oc12	640	98	-11	0	-3	55*!
SMILES	T cell HTS	DSG3 Ab inh	Mcl1-Noxa inh	Bim-Mcl-1	MCL1-BIM inh	Mcl1 Bid PPI
CN(C)C(=O)c1cccn1-c1ncc(C(F)(F)F)cc1Cl	350	95	3	-2	1	-8
Cc1ccc2oc(-c3ccc(C)c(NC(=S)NC(=O)c4cccs4)c3)nc2c1	235	101	38	-4	7	53*
O=C1/C(=C/c2ccc(O)c([N+](=O)[O-])c2)SC(=S)N1Cc1ccccc1	190	101	56*	-2	-9	13
Cc1nnc2ccc(-c3ccc(NS(=O)(=O)c4ccccc4)cc3)nn12	/	71*	/	/	/	/
Cc1cnc(NC(=O)CC2OC(=O)c3ccccc32)s1 (stereo not given)	/	101	/	/	/	/
Cc1nnc(SCC(=O)NC2CCCC2)n1C(C)C	483	/	/	/	-2	/
CCc1ccc(CNC(=O)CCC(=O)n2ncc3cc(C)ccc32)cc1	573	77*	/	/	12	/
CCCCN1CC(=O)N2[C@H]3c4cc(Cl)ccc4OC[C@@H]3[C@H](c3ccccc3)[C@]2(C)C1=O	600	104	/	/	1	/
COc1ccc(CCNC(=O)C2(C)CCC(=O)N2CCC(C)C)cc1OC (stereo not given)	626	108	3	-3	2	59*
COc1cc(CN(C2CC2)S(=O)(=O)c2ccccc2Br)cc(OC)c1	/	101	/	/	/	/
O=C1/C(=C/c2ccc([N+](=O)[O-])cc2)C=C(c2ccccc2)N1c1ccc(O)cc1	276	/	60*	-3	2	6
CC1CCc2c(sc(NC(=O)Cn3nc(C(F)(F)F)c4c3CCCCC4)c2C#N)C1 (stereo not given)	0.0*	101	7	-3	8	11
COc1ccc(C2=CC3=C(Br)C(=O)C(C)(OC(=O)c4ccc(Cl)nc4)C(=O)C3=CO2)cc1 (stereo not given)	436	/	53*	/	26	-10
CCc1ccccc1NNC(=O)c1snnc1C	52*	93	3	/	7	-24
CC(C)CC1Nc2ncnc(N3CCN(c4ccccn4)CC3)c2N(Cc2ccccc2)C1=O (stereo not given)	116	98	/	/	/	/
COCCNC(=O)c1c(N)n(CCC2=CCCCC2)c2nc3ccccc3nc12	406	98	9	0	52*	-10
O=P(CCc1ccccc1)(c1ccccc1)c1ccccc1	/	129	/	/	/	/
O=C(c1cc(=O)c2ccccc2o1)N1CCN(c2cccc(Cl)c2)CC1	256	115	8	2	1	-8
CCNC(=O)N1c2ccc(OCC)cc2C(C)=CC1(C)C	158	115	2	29	45*	-26
Oc1ccc(Br)cc1-c1cc(-c2ccc(Cl)cc2)n[nH]1	338	104	82*	-2	9	10
COc1cc(/C=C(/C#N)c2nc3ccccc3c(=O)[nH]2)ccc1O	i	87	42	-2	-57	70*
Cc1ccccc1N(CC(=O)N1CCCCCC1)S(C)(=O)=O	505	91	/	/	-5	/
CSCC[C@H](N)C(=O)NC[C@H]1CC[C@H](C(=O)N[C@@H](Cc2ccccc2)C(=O)O)CC1	194	106	/	/	3	/
C=CCn1c(SCC(=O)Nc2ccc(-c3nc4ccc(C)cc4s3)cc2)nnc1-c1ccncc1	277	106	63*	-11	7	-20
COc1cccc(NC(=O)Cc2nnc(SCC(=O)NC3CCCCC3)n2C)c1	115	/	/	/	1	/
